Assay results: ChEMBL document CHEMBL3421551, “Puupehenol, a potent antioxidant antimicrobial meroterpenoid from a Hawaiian deep-water Dactylospongia sp. sponge” (J Nat Prod, 2015)
Active and inactive are the calls of the source. The calls are words filed in the database; no cut-off is given here.

Key:
Bacillus cereus = assay: Antimicrobial activity against Bacillus cereus at 10 ug/disc by disc diffusion assay; assay type: functional; conditions: read-out: IZ
Escherichia coli = assay: Antimicrobial activity against Escherichia coli at 10 ug/disc by disc diffusion assay; assay type: functional; conditions: for zone of inhibition at 10 µg/disc: read-out: IZ
Summary of the method: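 Disc diffusion assay, tested alongside S. aureus, B. cereus and P. aeruginosa. Discs loaded at 10 μg each, with a methanol disc as the negative control.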

[1] = Antioxidant activity assessed as ferric reducing antioxidant power at 1 mg/ml by FRAP assay; assay type: physicochemical
Summary of the method: (§1)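 Working reagent was 300 mM acetate buffer (pH 3.6), 10 mM TPTZ in 40 mM HCl and 20 mM FeCl3·6H2O mixed 10:1:1 and warmed to 37 °C. A blank read at 595 nm was taken, then sample was added. After 8 min at room temperature, absorbance was read at 595 nm, in triplicate. FRAP values (μM) came from an FeSO4 standard curve (50–1000 μM) run on each plate.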

Pseudomonas aeruginosa = assay: Antimicrobial activity against Pseudomonas aeruginosa at 10 ug/disc by disc diffusion assay; assay type: functional, organism-based
Staphylococcus aureus = assay: Antimicrobial activity against Staphylococcus aureus at 10 ug/disc by disc diffusion assay; assay type: functional; conditions: read-out: IZ
[2] = Antioxidant activity assessed as ferric reducing antioxidant power at 0.1 mg/ml by FRAP assay; assay type: physicochemical; summary of the method: as §1

Structure (SMILES) | zone of inhibition at 10 µg/disc (Bacillus cereus) | inhibition zone (IZ) (Escherichia coli) | Activity [1] | inhibition zone (IZ) (Pseudomonas aeruginosa) | zone of inhibition at 10 µg/disc (Staphylococcus aureus) | zone of inhibition at 10 µg/disc (Escherichia coli) | Activity [2]
CC1(C)CCC[C@]2(C)[C@H]3[C@H](O)c4cc(O)c(O)cc4O[C@@]3(C)CC[C@@H]12 (relative stereo) | 3 mm | inactive | 2500 µM | inactive | 4 mm |  | 
CC1(C)S[C@@H]2[C@H](NC(=O)[C@H](N)c3ccccc3)C(=O)N2[C@H]1C(=O)O [AMPICILLIN] | 9 mm |  |  | inactive | 31 mm | 20 mm | 
O=C1O[C@H]([C@@H](O)CO)C(O)=C1O [ASCORBIC ACID] |  |  |  |  |  |  | 870 µM
CO [METHYL ALCOHOL] | 0 mm |  | 4.7 µM | inactive | 0 mm | 0 mm | 
CC1(C)CCC[C@]2(C)[C@H]3C=C4C=C(O)C(=O)C=C4O[C@@]3(C)CC[C@@H]12 [PUUPEHENONE] | 3 mm | inactive | 2600 µM | inactive | 4 mm |  | 
